Measured values as given in ChEMBL document CHEMBL4184277, “Substitution of terminal amide with 1H-1,2,3-triazole: Identification of unexpected class of potent antibacterial agents” (2018).
Converted amounts (≈) assume the structure as drawn. The source made the active and inactive calls. The rule behind the calls is not given here.

Experiments:
Staphylococcus aureus [1] = test: Antibacterial activity against methicillin-resistant Staphylococcus aureus ATCC 43300 after 24 hrs by broth microdilution method; format: functional; conditions: ATCC 43300, 24 h
[2] = target: T1, Cell division protein FtsZ (Bacillus subtilis) (UniProt A5Z1V5); test: Inhibition of FtsZ in Bacillus subtilis ATCC 9372 assessed as filamentation at 1 ug/ml
T1 sequence (whole entry): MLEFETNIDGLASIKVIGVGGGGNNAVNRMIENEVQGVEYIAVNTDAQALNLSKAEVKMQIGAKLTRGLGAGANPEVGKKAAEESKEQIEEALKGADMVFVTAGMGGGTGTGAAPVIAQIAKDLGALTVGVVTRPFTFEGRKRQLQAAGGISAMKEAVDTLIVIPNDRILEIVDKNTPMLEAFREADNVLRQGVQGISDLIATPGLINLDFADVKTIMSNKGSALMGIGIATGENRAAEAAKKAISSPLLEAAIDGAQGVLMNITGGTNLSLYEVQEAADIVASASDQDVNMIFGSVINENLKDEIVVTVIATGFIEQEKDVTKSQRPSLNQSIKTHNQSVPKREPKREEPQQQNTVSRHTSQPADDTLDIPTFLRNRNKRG

Staphylococcus aureus [3] = test: Antibacterial activity against penicillin-resistant Staphylococcus aureus after 24 hrs by broth microdilution method; format: functional
[4] = target: T2, Cell division protein FtsZ (Staphylococcus aureus) (UniProt P0A031); test: Inhibition of FtsZ in Staphylococcus aureus assessed as ballooning
T2 sequence (whole entry): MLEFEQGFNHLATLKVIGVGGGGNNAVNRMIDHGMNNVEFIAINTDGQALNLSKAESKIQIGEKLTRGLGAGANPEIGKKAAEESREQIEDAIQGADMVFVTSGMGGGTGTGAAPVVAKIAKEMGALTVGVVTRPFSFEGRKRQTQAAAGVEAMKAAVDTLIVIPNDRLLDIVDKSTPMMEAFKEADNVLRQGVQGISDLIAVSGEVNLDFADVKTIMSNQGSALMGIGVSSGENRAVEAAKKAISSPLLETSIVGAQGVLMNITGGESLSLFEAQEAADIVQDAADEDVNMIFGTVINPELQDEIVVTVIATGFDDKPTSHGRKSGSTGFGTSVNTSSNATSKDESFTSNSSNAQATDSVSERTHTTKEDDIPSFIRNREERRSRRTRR

Staphylococcus aureus [5] = test: Antibacterial activity against Staphylococcus aureus ATCC 25923 after 24 hrs by broth microdilution method; format: functional; conditions: ATCC 25923, 24 h
Outline: (§1)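 Broth microdilution run to the standard NCCLS-recommended procedure, applied to all newly synthesized compounds, with a panel that included four Gram-positive strains.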

Klebsiella pneumoniae = test: Antibacterial activity against Klebsiella pneumoniae ATCC 700603 after 24 hrs by broth microdilution method; format: functional; conditions: Klebsiella pneumoniae, 700603, 24 h; outline: as §1
Bacillus subtilis = test: Antibacterial activity against Bacillus subtilis ATCC 9372 after 24 hrs by broth microdilution method; format: functional; conditions: ATCC 9372, 24 h; outline: as §1
Escherichia coli = test: Antibacterial activity against Escherichia coli ATCC 25922 after 24 hrs by broth microdilution method; format: functional; conditions: ATCC 25922, 24 h; outline: as §1
[6] = target: T1, Cell division protein FtsZ (Bacillus subtilis); test: Inhibition of FtsZ in Bacillus subtilis ATCC 9372 assessed as filamentation

Row | SMILES | MIC (Staphylococcus aureus [1]) [µg/mL] | inhibition [2] | MIC (Staphylococcus aureus [3]) [µg/mL] | inhibition [4] | MIC (Staphylococcus aureus [5]) [µg/mL] | MIC (Klebsiella pneumoniae) [µg/mL] | MIC (Bacillus subtilis) [µg/mL] | MIC (Escherichia coli) [µg/mL] | inhibition [6]
1 | CCCCC(CC)COc1cccc(-c2c[nH]nn2)c1 (racemic) | 4 (≈ 14.6 µM) | inactive | 4 (≈ 14.6 µM) | Active | 2 (≈ 7.32 µM) | 4 (≈ 14.6 µM) | 2 (≈ 7.32 µM) | > 64 | –
2 | Fc1ccc(OCCCCOc2ccc(Cl)cc2)c(F)c1-c1c[nH]nn1 | > 64 | – | > 64 | – | > 64 | > 64 | > 64 | > 64 | –
3 | Cc1cccc(COc2cccc(Cn3cncn3)c2)c1 | > 64 | – | > 64 | – | > 64 | > 64 | > 64 | > 64 | –
4 | c1ccc(COc2cccc(-c3c[nH]nn3)c2)cc1 | > 64 | – | > 64 | – | > 64 | 64 (≈ 255 µM) | > 64 | > 64 | –
5 | CCCCC(CC)COc1cccc(-c2nnco2)c1 (racemic) | – | – | – | – | 32 (≈ 117 µM) | 16 (≈ 58.3 µM) | 16 (≈ 58.3 µM) | > 64 | –
6 | Clc1cccc(COc2cccc(-c3c[nH]nn3)c2)c1 | 16 (≈ 56 µM) | – | 32 (≈ 112 µM) | – | 16 (≈ 56 µM) | 16 (≈ 56 µM) | 16 (≈ 56 µM) | > 64 | –
7 | CCCCC(CC)COc1cccc(-c2n[nH]c(=O)o2)c1 (racemic) | 8 (≈ 27.6 µM) | – | 8 (≈ 27.6 µM) | Active | 4 (≈ 13.8 µM) | 4 (≈ 13.8 µM) | 4 (≈ 13.8 µM) | > 64 | inactive
8 | Cc1cccc(COc2ccc(F)c(-c3c[nH]nn3)c2F)c1 | 16 (≈ 53.1 µM) | – | 32 (≈ 106 µM) | – | 32 (≈ 106 µM) | 64 (≈ 212 µM) | 32 (≈ 106 µM) | > 64 | –
9 | CCCCC(CC)COc1cccc(-c2cnnn2C)c1 (stereo not given) | > 64 | – | > 64 | – | 64 (≈ 223 µM) | 16 (≈ 55.7 µM) | 64 (≈ 223 µM) | > 64 | –
10 | NC(=O)c1c(F)ccc(OCC2COc3ccc(Cl)cc3O2)c1F (stereo not given) | 0.5 (≈ 1.41 µM) | – | – | – | – | – | – | – | –
11 | Cc1ccc(COc2cccc(-c3c[nH]nn3)c2)cc1 | > 64 | – | > 64 | – | 32 (≈ 121 µM) | > 64 | > 64 | > 64 | –
12 | Fc1ccc(OCc2nc3cc(Cl)cnc3s2)c(F)c1-c1c[nH]nn1 | > 64 | – | > 64 | – | > 64 | > 64 | > 64 | > 64 | –
13 | CCCCC(CC)COc1cccc(Cn2cnnn2)c1 (racemic) | > 64 | – | > 64 | – | > 64 | 8 (≈ 27.7 µM) | > 64 | > 64 | –
14 | Clc1cccc(COc2cccc(Cn3cnnn3)c2)c1 | > 64 | – | > 64 | – | > 64 | > 64 | > 64 | > 64 | –
15 | Cc1ccc(COc2cccc(Cn3cncn3)c2)cc1 | > 64 | – | > 64 | – | > 64 | > 64 | > 64 | > 64 | –
16 | CCCCC(CC)COc1ccc(F)c(-c2c[nH]nn2)c1F (racemic) | 4 (≈ 12.9 µM) | – | 8 (≈ 25.9 µM) | – | 8 (≈ 25.9 µM) | 8 (≈ 25.9 µM) | 4 (≈ 12.9 µM) | > 64 | –
17 | CCCCCCCCOc1cccc(-c2c[nH]nn2)c1 | 4 (≈ 14.6 µM) | – | 4 (≈ 14.6 µM) | Active | 4 (≈ 14.6 µM) | 4 (≈ 14.6 µM) | 2 (≈ 7.32 µM) | > 64 | inactive
18 | Cc1cccc(COc2cccc(-c3c[nH]nn3)c2)c1 | 16 (≈ 60.3 µM) | – | 32 (≈ 121 µM) | – | 32 (≈ 121 µM) | 32 (≈ 121 µM) | 32 (≈ 121 µM) | > 64 | –
19 | Cc1ccc(COc2ccc(F)c(-c3c[nH]nn3)c2F)cc1 | 16 (≈ 53.1 µM) | – | 32 (≈ 106 µM) | – | 32 (≈ 106 µM) | > 64 | 32 (≈ 106 µM) | > 64 | –
20 | Clc1ccc(OCCCCOc2cccc(-c3c[nH]nn3)c2)cc1 | > 64 | – | > 64 | – | > 64 | > 64 | > 64 | > 64 | –

Row | SMILES | MIC (Staphylococcus aureus [1]) [µg/mL] | inhibition [2] | MIC (Staphylococcus aureus [3]) [µg/mL] | inhibition [4] | MIC (Staphylococcus aureus [5]) [µg/mL] | MIC (Klebsiella pneumoniae) [µg/mL] | MIC (Bacillus subtilis) [µg/mL] | MIC (Escherichia coli) [µg/mL] | inhibition [6]
21 | CCCCC(CC)COc1cccc(Cn2cncn2)c1 (racemic) | 32 (≈ 111 µM) | – | 32 (≈ 111 µM) | Active | 16 (≈ 55.7 µM) | 16 (≈ 55.7 µM) | 16 (≈ 55.7 µM) | > 64 | inactive
22 | CCCCC(CC)COc1ccccc1-c1c[nH]nn1 (stereo not given) | 8 (≈ 29.3 µM) | – | 8 (≈ 29.3 µM) | Active | 8 (≈ 29.3 µM) | 8 (≈ 29.3 µM) | 8 (≈ 29.3 µM) | > 64 | inactive
23 | Fc1cccc(COc2ccc(F)c(-c3c[nH]nn3)c2F)c1 | > 64 | – | 64 (≈ 210 µM) | – | 64 (≈ 210 µM) | > 64 | > 64 | > 64 | –
24 | O=c1[nH]nc(-c2cccc(OCc3ccccc3)c2)o1 | > 64 | – | > 64 | – | > 64 | > 64 | > 64 | > 64 | –
25 | CCCCC(CC)COc1cccc(-c2cn(C)nn2)c1 (stereo not given) | 32 (≈ 111 µM) | – | > 64 | – | 64 (≈ 223 µM) | 4 (≈ 13.9 µM) | 32 (≈ 111 µM) | > 64 | –
26 | CCCCC(CC)COc1ccc(-c2c[nH]nn2)cc1 (stereo not given) | 4 (≈ 14.6 µM) | – | 4 (≈ 14.6 µM) | Active | 4 (≈ 14.6 µM) | 4 (≈ 14.6 µM) | 2 (≈ 7.32 µM) | > 64 | inactive
27 | Fc1ccc(OCc2ccc(Cl)cc2)c(F)c1-c1c[nH]nn1 | > 64 | – | > 64 | – | > 64 | > 64 | > 64 | > 64 | –
28 | O=[N+]([O-])c1ccc(COc2cccc(Cn3cncn3)c2)cc1 | > 64 | – | > 64 | – | > 64 | > 64 | > 64 | > 64 | –
29 | Fc1ccc(OCc2cccc(Cl)c2)c(F)c1-c1c[nH]nn1 | 8 (≈ 24.9 µM) | – | 16 (≈ 49.7 µM) | – | 16 (≈ 49.7 µM) | > 64 | 16 (≈ 49.7 µM) | > 64 | –
30 | NC(=O)c1c(F)ccc(OCc2nc(-c3ccc(Cl)cc3)c(Br)o2)c1F | 0.06 (≈ 0.135 µM) | – | – | – | – | – | – | – | –
31 | Fc1ccc(OCc2nc(-c3ccc(Cl)cc3)c(Br)o2)c(F)c1-c1c[nH]nn1 | > 64 | – | > 64 | – | > 64 | > 64 | > 64 | > 64 | –
32 | NC(=O)c1c(F)ccc(OCc2nc3cc(Cl)cnc3s2)c1F | 1 (≈ 2.81 µM) | – | 0.5 (≈ 1.41 µM) | – | 0.5 (≈ 1.41 µM) | 0.25 (≈ 0.703 µM) | 0.25 (≈ 0.703 µM) | > 64 | –
33 | Clc1ccc(COc2cccc(Cn3cncn3)c2)cc1 | > 64 | – | > 64 | – | > 64 | 64 (≈ 214 µM) | > 64 | > 64 | –
34 | CCOc1cccc(-c2c[nH]nn2)c1 | > 64 | – | > 64 | – | > 64 | > 64 | > 64 | > 64 | –
35 | CCCCC(CC)COc1cccc(-c2cnn(C)n2)c1 (stereo not given) | > 64 | – | > 64 | – | > 64 | > 64 | > 64 | > 64 | –
36 | CCCCC(CC)COc1cccc(-c2ncno2)c1 (racemic) | > 64 | – | > 64 | – | > 64 | > 64 | > 64 | > 64 | –
37 | Clc1ccc(COc2cccc(-c3c[nH]nn3)c2)cc1 | > 64 | – | > 64 | – | > 64 | > 64 | > 64 | > 64 | –
38 | CCCCC(CC)COc1cccc(C(N)=O)c1 (racemic) | 16 (≈ 64.2 µM) | – | 16 (≈ 64.2 µM) | – | 16 (≈ 64.2 µM) | 8 (≈ 32.1 µM) | 16 (≈ 64.2 µM) | > 64 | –
39 | Clc1cccc(COc2cccc(Cn3cncn3)c2)c1 | > 64 | – | > 64 | – | > 64 | 64 (≈ 214 µM) | > 64 | > 64 | –
40 | CCCCC(CC)COc1ccc(F)c(C(N)=O)c1F (stereo not given) | 2 to 4 (≈ 7.01 to 14 µM) | – | 8 (≈ 28 µM) | – | 4 (≈ 14 µM) | 4 (≈ 14 µM) | 2 (≈ 7.01 µM) | > 64 | –
